Measured values gathered from unrelated publications.
Lines come from different studies, so protocols differ.
Target: Protein kinase C theta type (PRKCQ, Homo sapiens, UniProt Q04759)

observed | method | tested at | remaining binding [%] | Compound
binding | competition with immobilised ligand | 1 µM | 56 | O=C(c1ccc(Nc2nccc(-c3cc4ccccc4s3)n2)cc1)N1CCC(N2CCCC2)CC1
binding | – | 1 µM | 67 | C[C@@H]1CCN(c2nccc(-c3cnn4ncccc34)n2)C1
cell-free assay | competition with immobilised ligand | 1 µM | 92 | CN(C)CC#Cc1ccc(OCCCc2sc(N3CCc4cccc(C(=O)Nc5nc6ccccc6s5)c4C3)nc2C(=O)O)c(F)c1
binding | – | 1 µM | 74 | N[C@H]1CCN(c2nccc(-c3cnn4ncccc34)n2)C1
binding | competition with immobilised ligand | 1 µM | 100 | O=C(NCC1CCOCC1)c1n[nH]cc1NC(=O)c1c(F)cccc1F
binding | – | 1 µM | 86 | c1cnn2ncc(-c3ccnc(N4CCC45COC5)n3)c2c1
cell-free assay | competition with immobilised ligand | 1 µM | 95 | O=C(Nc1ccc(Oc2ccc(F)cc2)cc1)N1CCc2ncccc2[C@H]1c1ccc(F)cc1
cell-free assay | competition with immobilised ligand | 5 µM | 85 | FC(F)(F)Oc1cccc(-c2cnc3ccc(-c4ccncc4)nn23)c1
binding | – | 1 µM | 100 | CN(c1nccc(-c2cnn3ncccc23)n1)C1CC1
binding | competition with immobilised ligand | 10 µM | 8.3 | c1cncc(-c2cccc(Nc3nccc(NC4CCCCC4)n3)c2)c1
binding | – | 1 µM | 88 | CN(C)c1nccc(-c2cnn3ncccc23)n1
binding | competition with immobilised ligand | 1 µM | 100 | O=C(NCCCN1CCOCC1)c1ccc(Nc2ncc(Cl)c(-c3ccc(Cl)s3)n2)cc1
binding | – | 1 µM | 100 | CC1CCCN1c1nccc(-c2cnn3ncccc23)n1 (stereo not shown)
cell-free assay | competition with immobilised ligand | 0.1 µM | 97 | CS(=O)(=O)N1CCCC(NC(=O)[C@H](CCC2CCCCC2)NC(=O)c2ccc(CNC(=O)c3cnc4ccccn34)cc2)C1 (stereo partly shown)
binding | – | 1 µM | 81 | COc1ccnn2ncc(-c3ccnc(N(C)C)n3)c12
binding | competition with immobilised ligand | 1 µM | 63 | CNC(=O)[C@@H]1CC[C@@H](n2c(-c3ccc4cnccc4c3)nc3ccc(C(=O)NCc4cccc(C(N)=O)c4)cc32)C1
cell-free assay | competition with immobilised ligand | 1 µM | 98 | COc1ccc2c(c1)O[C@@H](c1ccc(OC)c(OC)c1)C[C@H]2NC(=O)C1(c2ccc3c(c2)OC(F)(F)O3)CC1
binding | competition with immobilised ligand | 1 µM | 100 | COc1cnc(Nc2cccc(S(N)(=O)=O)c2)nc1N1CCN(c2ccccc2)C(=O)C1
cell-free assay | competition with immobilised ligand | 0.1 µM | 100 | Nc1c(C(=O)NCc2ccc(C(=O)NCCCC3CCCCC3)cc2)cnn1-c1ccccc1
cell-free assay | competition with immobilised ligand | 5 µM | 94 | COc1ncc2cc3ccccc3nc2c1C#N
binding | competition with immobilised ligand | 1 µM | 60 | O=C(c1ccc(Nc2ncc(Cl)c(-c3ccc(Cl)s3)n2)cc1)N1CCC(N2CCCC2)CC1
cell-free assay | competition with immobilised ligand | 1 µM | 91 | C[C@@H]1CN(c2cc(-c3nn(C)c4ccc(OC5(C)CC5)cc34)ncn2)C[C@H](C)O1
